We go through 13 compounds from ChEMBL document CHEMBL4627272, “Design, synthesis, and biological activity evaluation of a series of pleuromutilin derivatives with novel C14 side chains” (2020).

In brackets after ≈: the same amount, converted by molar mass.

Common to all, as to type: functional
Assay [1] deals with Staphylococcus aureus. The assay can be described thus: Antibacterial activity against methicillin-resistant Staphylococcus aureus ATCC 33591 assessed as reduction in bacterial growth incubated for 18 hrs by agar dilution method. As to conditions: ATCC 33591, 18 h. In a few lines: (§1)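 CLSI agar dilution MIC. Stocks at 1920 μg/ml in 0.2% DMSO, twofold diluted and mixed into agar plates to final 0.03–128 µg/mL. Inoculum set to 0.5 turbidity, diluted 10-fold and applied by multipoint inoculator within 30 min, about 10^4 CFU per spot. Plates incubated 35 ± 2°C for 18 h. MIC is the lowest concentration with no visible growth.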
(In general: In agar dilution the substance is mixed into plates at graded concentrations.)

The subject of assay [2] is Staphylococcus aureus. Briefly: Antibacterial activity against methicillin-sensitive Staphylococcus aureus ATCC 29213 assessed as reduction in bacterial growth incubated for 18 hrs by agar dilution method. To be noted: ATCC 29213, 18 h. Summed up:
as §1

Assay [3] deals with Staphylococcus epidermidis. Briefly: Antibacterial activity against methicillin-resistant Staphylococcus epidermidis 16-5 assessed as reduction in bacterial growth incubated for 18 hrs by agar dilution method. To be noted: 16-5, 18 h. Summed up:
as §1

Assay [4] relates to Staphylococcus epidermidis. Briefly: Antibacterial activity against methicillin-sensitive Staphylococcus epidermidis ATCC 12228 assessed as reduction in bacterial growth incubated for 18 hrs by agar dilution method. As to conditions: ATCC 12228, 18 h. Summed up: as §1

Broadly, the MIC is the least concentration at which growth counts as inhibited. Turning to `C=C[C@]1(C)C[C@@H](OC(=O)CS[C@@H]2CC[C@H](C(=O)OCC)C[C@H]2NS(=O)(=O)c2ccc(C(C)=O)cc2)[C@]2(C)[C@H](C)CC[C@]3(CCC(=O)[C@H]32)[C@@H](C)[C@@H]1O`, the MIC (in the assay on Staphylococcus aureus [1]; in the assay with Staphylococcus aureus [2]; in assay [3]; in assay [4]) was 0.25 µg/mL (≈ 0.335 µM) each time.
As to `C=C[C@]1(C)C[C@@H](OC(=O)CS[C@@H]2CC[C@H](C(=O)OCC)C[C@H]2NS(=O)(=O)c2ccc(OC)cc2)[C@]2(C)[C@H](C)CC[C@]3(CCC(=O)[C@H]32)[C@@H](C)[C@@H]1O`, the MIC in the assay with Staphylococcus aureus [1] turned out to be 0.25 µg/mL (≈ 0.341 µM); with Staphylococcus aureus [2] it was 0.5 µg/mL (≈ 0.681 µM); in assay [3], 0.5 µg/mL (≈ 0.681 µM); in assay [4] it was 0.25 µg/mL (≈ 0.341 µM).
Turning to `C=C[C@]1(C)C[C@@H](OC(=O)CS[C@@H]2CC[C@H](C(=O)OCC)C[C@H]2N)[C@]2(C)[C@H](C)CC[C@]3(CCC(=O)[C@H]32)[C@@H](C)[C@@H]1O`, the MIC with Staphylococcus aureus [1] turned out to be 1 µg/mL (≈ 1.77 µM); in the assay on Staphylococcus aureus [2], 1 µg/mL (≈ 1.77 µM); in assay [3] it was 0.25 µg/mL (≈ 0.443 µM); in assay [4] it was 0.25 µg/mL (≈ 0.443 µM).
For the compound `C=C[C@]1(C)C[C@@H](OC(=O)CS[C@@H]2CC[C@H](C(=O)OCC)C[C@H]2NS(=O)(=O)c2ccccc2)[C@]2(C)[C@H](C)CC[C@]3(CCC(=O)[C@H]32)[C@@H](C)[C@@H]1O`, the minimal inhibitory concentration (MIC) with Staphylococcus aureus [1] was determined as 0.5 µg/mL (≈ 0.71 µM); in the assay with Staphylococcus aureus [2], 1 µg/mL (≈ 1.42 µM); in assay [3], 1 µg/mL (≈ 1.42 µM); in assay [4], 0.5 µg/mL (≈ 0.71 µM).
`C=C[C@]1(C)C[C@@H](OC(=O)CS[C@@H]2CC[C@@H](N)C[C@H]2O)[C@]2(C)[C@H](C)CC[C@]3(CCC(=O)[C@H]32)[C@@H](C)[C@@H]1O` [LEFAMULIN]: the MIC in the assay on Staphylococcus aureus [1] was 0.5 µg/mL (≈ 0.985 µM); in the assay on Staphylococcus aureus [2], 0.25 µg/mL (≈ 0.492 µM); in assay [3], 0.25 µg/mL (≈ 0.492 µM); in assay [4], no more than 0.03 µg/mL.
For the compound `C=C[C@]1(C)C[C@@H](OC(=O)CS[C@@H]2CC[C@H](C(=O)OCC)C[C@H]2NS(=O)(=O)c2ccc(Cl)cc2)[C@]2(C)[C@H](C)CC[C@]3(CCC(=O)[C@H]32)[C@@H](C)[C@@H]1O`, the MIC with Staphylococcus aureus [1] was 0.5 µg/mL (≈ 0.677 µM); in the assay with Staphylococcus aureus [2], 1 µg/mL (≈ 1.35 µM); in assay [3], 0.5 µg/mL (≈ 0.677 µM); in assay [4], 0.5 µg/mL (≈ 0.677 µM).
For the compound `C=C[C@]1(C)C[C@@H](OC(=O)CS[C@@H]2CC[C@H](C(=O)OCC)C[C@H]2NS(=O)(=O)c2ccc(C#N)cc2)[C@]2(C)[C@H](C)CC[C@]3(CCC(=O)[C@H]32)[C@@H](C)[C@@H]1O`, the MIC in the assay with Staphylococcus aureus [1] stood at 1 µg/mL (≈ 1.37 µM); with Staphylococcus aureus [2], 1 µg/mL (≈ 1.37 µM); in assay [3] it was 0.5 µg/mL (≈ 0.686 µM); in assay [4], 0.25 µg/mL (≈ 0.343 µM).
For the compound `C=C[C@]1(C)C[C@@H](OC(=O)CS[C@@H]2CC[C@H](C(=O)OCC)C[C@H]2NS(=O)(=O)c2ccc([N+](=O)[O-])cc2)[C@]2(C)[C@H](C)CC[C@]3(CCC(=O)[C@H]32)[C@@H](C)[C@@H]1O`, the MIC in the assay on Staphylococcus aureus [1] worked out at 1 µg/mL (≈ 1.34 µM); in the assay with Staphylococcus aureus [2], 1 µg/mL (≈ 1.34 µM); in assay [3], 0.5 µg/mL (≈ 0.668 µM); in assay [4], 0.5 µg/mL (≈ 0.668 µM).
With `C=C[C@]1(C)C[C@@H](OC(=O)CS[C@@H]2CC[C@H](C(=O)OCC)C[C@H]2NS(=O)(=O)c2ccc(NC(C)=O)cc2)[C@]2(C)[C@H](C)CC[C@]3(CCC(=O)[C@H]32)[C@@H](C)[C@@H]1O`, the MIC (in the assay on Staphylococcus aureus [1]; in the assay on Staphylococcus aureus [2]; in assay [3]; in assay [4]) was 0.5 µg/mL (≈ 0.657 µM) in each case.
Consider `C=C[C@]1(C)C[C@@H](OC(=O)CS[C@@H]2CC[C@H](C(=O)OCC)C[C@H]2NS(=O)(=O)c2ccc(C)cc2)[C@]2(C)[C@H](C)CC[C@]3(CCC(=O)[C@H]32)[C@@H](C)[C@@H]1O`, for which the MIC in the assay on Staphylococcus aureus [1] was 1 µg/mL (≈ 1.39 µM); in the assay on Staphylococcus aureus [2], 1 µg/mL (≈ 1.39 µM); in assay [3], 0.5 µg/mL (≈ 0.696 µM); in assay [4] it was 0.25 µg/mL (≈ 0.348 µM).
For `C=C[C@]1(C)C[C@@H](OC(=O)CS[C@@H]2CC[C@H](C(=O)O)C[C@H]2N)[C@]2(C)[C@H](C)CC[C@]3(CCC(=O)[C@H]32)[C@@H](C)[C@@H]1O`, the minimal inhibitory concentration (MIC) came to 32 µg/mL (≈ 59.7 µM) in the assay with Staphylococcus aureus [1], 32 µg/mL (≈ 59.7 µM) in the assay with Staphylococcus aureus [2], 4 µg/mL (≈ 7.47 µM) in assay [3] and 2 µg/mL (≈ 3.73 µM) in assay [4].
As to `C=C[C@]1(C)C[C@@H](OC(=O)CS[C@@H]2CC[C@H](C(=O)OCC)C[C@H]2NS(=O)(=O)c2ccc(Br)cc2)[C@]2(C)[C@H](C)CC[C@]3(CCC(=O)[C@H]32)[C@@H](C)[C@@H]1O`, the minimal inhibitory concentration (MIC) (in the assay on Staphylococcus aureus [1]; with Staphylococcus aureus [2]; in assay [3]; in assay [4]) was 1 µg/mL (≈ 1.28 µM) each time.
`C=C[C@]1(C)C[C@@H](OC(=O)CS[C@@H]2CC[C@H](C(=O)OCC)C[C@H]2NS(=O)(=O)c2ccc(F)cc2)[C@]2(C)[C@H](C)CC[C@]3(CCC(=O)[C@H]32)[C@@H](C)[C@@H]1O`: the MIC with Staphylococcus aureus [1] worked out at 1 µg/mL (≈ 1.39 µM); with Staphylococcus aureus [2], 1 µg/mL (≈ 1.39 µM); in assay [3], 1 µg/mL (≈ 1.39 µM); in assay [4], 0.5 µg/mL (≈ 0.693 µM).
